pIC50: −log10 of the molar value. Active and inactive are the calls of the source. The calls are words filed in the database; no cut-off is given here.
Molecular target: Prothrombin (Homo sapiens) (UniProt P00734)
Assay: Inhibition of human thrombin at 100 uM
Details: not given

Row | SMILES | inhibition
1 | Cc1ccc(CNC(=O)[C@H](CCc2ccccc2)NC(=O)[C@@H](NC(=O)C(C)(C)Oc2ccccc2Cl)[C@@H](C)O)cc1 | Active
2 | COC[C@H](NC(=O)Cc1cccc(Oc2ccccc2)c1)C(=O)N[C@@H](CCc1ccccc1)C(=O)NCc1ccc(C)cc1 | Active
3 | C[C@@H](O)[C@H](NC(=O)c1ccc(OCc2ccccc2)cc1)C(=O)N[C@@H](CCc1ccccc1)C(=O)N(C)Cc1ccccc1 | Active

Tested on: not listed separately
Assay: Cytotoxicity against human Calu6 cells assessed as cellular ATP level after 72 hrs by luminescence-based ATPlite assay
Assay type: cell-based, Calu-6
Details: read-out: LC50
Outline: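 Calu6 cells, 2000 per well, incubated with compound for 72 h. Viability read as cellular ATP by luminescence (ATPlite). Values are means of at least three independent experiments.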

Row | SMILES | CC50 at 72 h
4 | Cc1ccc(CNC(=O)[C@H](CCc2ccccc2)NC(=O)[C@@H](NC(=O)C(C)(C)Oc2ccccc2Cl)[C@@H](C)O)cc1 | 1.5 µM
5 | COC[C@H](NC(=O)Cc1cccc(Oc2ccccc2)c1)C(=O)N[C@@H](CCc1ccccc1)C(=O)NCc1ccc(C)cc1 | > 25 µM
6 | C[C@@H](O)[C@H](NC(=O)c1ccc(OCc2ccccc2)cc1)C(=O)N[C@@H](CCc1ccccc1)C(=O)N(C)Cc1ccccc1 | 6.6 µM

Organism: Homo sapiens
Assay: Inhibition of human chymotrypsin at 100 uM
Details: not given

Row | SMILES | inhibition
7 | Cc1ccc(CNC(=O)[C@H](CCc2ccccc2)NC(=O)[C@@H](NC(=O)C(C)(C)Oc2ccccc2Cl)[C@@H](C)O)cc1 | Active
8 | COC[C@H](NC(=O)Cc1cccc(Oc2ccccc2)c1)C(=O)N[C@@H](CCc1ccccc1)C(=O)NCc1ccc(C)cc1 | Active
9 | C[C@@H](O)[C@H](NC(=O)c1ccc(OCc2ccccc2)cc1)C(=O)N[C@@H](CCc1ccccc1)C(=O)N(C)Cc1ccccc1 | Active

Tested on: not listed separately
Assay: Inhibition of chymotrypsin-like activity of human 20s proteasome beta-1 subunit in human erythrocyte assessed as hydrolysis of Ac-WLA-AMC fluorogenic substrate
Details: not given

Row | SMILES | pIC50
10 | Cc1ccc(CNC(=O)[C@H](CCc2ccccc2)NC(=O)[C@@H](NC(=O)C(C)(C)Oc2ccccc2Cl)[C@@H](C)O)cc1 | < 4.70
11 | COC[C@H](NC(=O)Cc1cccc(Oc2ccccc2)c1)C(=O)N[C@@H](CCc1ccccc1)C(=O)NCc1ccc(C)cc1 | < 4.70
12 | C[C@@H](O)[C@H](NC(=O)c1ccc(OCc2ccccc2)cc1)C(=O)N[C@@H](CCc1ccccc1)C(=O)N(C)Cc1ccccc1 | < 4.70

Organism: Homo sapiens
Assay: Inhibition of human elastase at 100 uM
Details: not given

Row | SMILES | inhibition
13 | Cc1ccc(CNC(=O)[C@H](CCc2ccccc2)NC(=O)[C@@H](NC(=O)C(C)(C)Oc2ccccc2Cl)[C@@H](C)O)cc1 | Active
14 | COC[C@H](NC(=O)Cc1cccc(Oc2ccccc2)c1)C(=O)N[C@@H](CCc1ccccc1)C(=O)NCc1ccc(C)cc1 | Active
15 | C[C@@H](O)[C@H](NC(=O)c1ccc(OCc2ccccc2)cc1)C(=O)N[C@@H](CCc1ccccc1)C(=O)N(C)Cc1ccccc1 | Active

Molecular target: Cathepsin B (Homo sapiens) (UniProt P07858)
Assay: Inhibition of human cathepsin B at 100uM
Details: not given

Row | SMILES | inhibition
16 | Cc1ccc(CNC(=O)[C@H](CCc2ccccc2)NC(=O)[C@@H](NC(=O)C(C)(C)Oc2ccccc2Cl)[C@@H](C)O)cc1 | Active
17 | COC[C@H](NC(=O)Cc1cccc(Oc2ccccc2)c1)C(=O)N[C@@H](CCc1ccccc1)C(=O)NCc1ccc(C)cc1 | Active
18 | C[C@@H](O)[C@H](NC(=O)c1ccc(OCc2ccccc2)cc1)C(=O)N[C@@H](CCc1ccccc1)C(=O)N(C)Cc1ccccc1 | Active

Molecular target: Trypsin (Homo sapiens) (UniProt P07477+P07478+P35030)
Assay: Inhibition of human trypsin at 100 uM
Assay type: protein assay
Details: not given

Row | SMILES | inhibition
19 | Cc1ccc(CNC(=O)[C@H](CCc2ccccc2)NC(=O)[C@@H](NC(=O)C(C)(C)Oc2ccccc2Cl)[C@@H](C)O)cc1 | Active
20 | COC[C@H](NC(=O)Cc1cccc(Oc2ccccc2)c1)C(=O)N[C@@H](CCc1ccccc1)C(=O)NCc1ccc(C)cc1 | Active
21 | C[C@@H](O)[C@H](NC(=O)c1ccc(OCc2ccccc2)cc1)C(=O)N[C@@H](CCc1ccccc1)C(=O)N(C)Cc1ccccc1 | Active

Molecular target: Tissue-type plasminogen activator (Homo sapiens) (UniProt P00750)
Assay: Inhibition of tissue plasminogen activator at 100 uM
Details: not given

Chain of Tissue-type plasminogen activator (Homo sapiens) (P00750 36-562 limits assumed): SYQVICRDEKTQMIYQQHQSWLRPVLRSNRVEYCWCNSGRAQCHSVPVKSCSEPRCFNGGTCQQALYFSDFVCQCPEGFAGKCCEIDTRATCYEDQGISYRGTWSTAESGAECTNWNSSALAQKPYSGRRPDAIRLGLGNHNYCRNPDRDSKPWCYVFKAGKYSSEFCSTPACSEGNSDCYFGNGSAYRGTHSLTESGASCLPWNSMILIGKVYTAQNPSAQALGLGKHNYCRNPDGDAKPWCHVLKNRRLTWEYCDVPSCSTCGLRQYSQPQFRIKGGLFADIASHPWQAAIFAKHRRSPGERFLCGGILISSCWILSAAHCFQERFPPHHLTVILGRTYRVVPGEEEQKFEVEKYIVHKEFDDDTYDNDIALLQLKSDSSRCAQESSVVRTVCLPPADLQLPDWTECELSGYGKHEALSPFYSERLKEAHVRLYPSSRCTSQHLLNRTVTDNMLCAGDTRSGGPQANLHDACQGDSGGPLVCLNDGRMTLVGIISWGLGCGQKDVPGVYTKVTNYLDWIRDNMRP

Row | SMILES | inhibition
22 | Cc1ccc(CNC(=O)[C@H](CCc2ccccc2)NC(=O)[C@@H](NC(=O)C(C)(C)Oc2ccccc2Cl)[C@@H](C)O)cc1 | Active
23 | COC[C@H](NC(=O)Cc1cccc(Oc2ccccc2)c1)C(=O)N[C@@H](CCc1ccccc1)C(=O)NCc1ccc(C)cc1 | Active
24 | C[C@@H](O)[C@H](NC(=O)c1ccc(OCc2ccccc2)cc1)C(=O)N[C@@H](CCc1ccccc1)C(=O)N(C)Cc1ccccc1 | Active

Molecular target: T1, Calpain-1 catalytic subunit (Homo sapiens) (UniProt P07384)
T1 sequence (whole entry): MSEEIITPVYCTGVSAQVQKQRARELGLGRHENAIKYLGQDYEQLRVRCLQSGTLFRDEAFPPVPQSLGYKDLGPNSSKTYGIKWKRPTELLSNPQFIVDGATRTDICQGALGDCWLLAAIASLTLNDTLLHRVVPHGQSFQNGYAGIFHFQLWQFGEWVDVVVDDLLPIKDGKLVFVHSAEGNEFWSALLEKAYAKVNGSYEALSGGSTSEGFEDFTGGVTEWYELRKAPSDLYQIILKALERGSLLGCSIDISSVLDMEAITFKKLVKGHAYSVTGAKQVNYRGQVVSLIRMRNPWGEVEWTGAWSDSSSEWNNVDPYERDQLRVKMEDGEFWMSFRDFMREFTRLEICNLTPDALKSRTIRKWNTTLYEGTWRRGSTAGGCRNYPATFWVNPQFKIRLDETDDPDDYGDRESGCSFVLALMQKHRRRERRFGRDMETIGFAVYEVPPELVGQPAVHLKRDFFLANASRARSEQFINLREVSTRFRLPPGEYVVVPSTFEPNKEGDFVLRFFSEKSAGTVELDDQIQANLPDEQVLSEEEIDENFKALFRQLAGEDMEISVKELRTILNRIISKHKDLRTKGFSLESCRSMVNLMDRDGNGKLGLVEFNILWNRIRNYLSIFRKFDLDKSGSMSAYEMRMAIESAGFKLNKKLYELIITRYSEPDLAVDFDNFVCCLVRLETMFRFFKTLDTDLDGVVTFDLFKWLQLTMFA
Assay: Inhibition of human calpain 1 at 100 uM
Details: not given

Row | SMILES | inhibition
25 | Cc1ccc(CNC(=O)[C@H](CCc2ccccc2)NC(=O)[C@@H](NC(=O)C(C)(C)Oc2ccccc2Cl)[C@@H](C)O)cc1 | Active
26 | COC[C@H](NC(=O)Cc1cccc(Oc2ccccc2)c1)C(=O)N[C@@H](CCc1ccccc1)C(=O)NCc1ccc(C)cc1 | Active
27 | C[C@@H](O)[C@H](NC(=O)c1ccc(OCc2ccccc2)cc1)C(=O)N[C@@H](CCc1ccccc1)C(=O)N(C)Cc1ccccc1 | Active

Tested on: not listed separately
Assay: (§1) Inhibition of TNF-alpha-induced NF-kappaB activation in human HEK293 cells after 3 hrs by luciferase reporter gene assay
Assay type: cell-based
Details: HEK293, 3 h
Outline: (§2)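 NF-κB-luciferase reporter in HEK293 cells (10,000 per well). Cells were pre-incubated with compound for 1 h, then stimulated with 10 ng/ml TNF-α for 3 h with compound still present. IC50 and percentage inhibition were reported as means of at least three independent experiments.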

Row | SMILES | pIC50
28 | Cc1ccc(CNC(=O)[C@H](CCc2ccccc2)NC(=O)[C@@H](NC(=O)C(C)(C)Oc2ccccc2Cl)[C@@H](C)O)cc1 | 6.16
29 | COC[C@H](NC(=O)Cc1cccc(Oc2ccccc2)c1)C(=O)N[C@@H](CCc1ccccc1)C(=O)NCc1ccc(C)cc1 | 5.21
30 | C[C@@H](O)[C@H](NC(=O)c1ccc(OCc2ccccc2)cc1)C(=O)N[C@@H](CCc1ccccc1)C(=O)N(C)Cc1ccccc1 | 5.36

Tested on: HEK293
Assay: as §1
Assay type: cell-based
Design: concentration or dose not given beside the values
Details: dose or concentration not given here
Outline: as §2

Row | SMILES | inhibition
31 | Cc1ccc(CNC(=O)[C@H](CCc2ccccc2)NC(=O)[C@@H](NC(=O)C(C)(C)Oc2ccccc2Cl)[C@@H](C)O)cc1 | 97%
32 | COC[C@H](NC(=O)Cc1cccc(Oc2ccccc2)c1)C(=O)N[C@@H](CCc1ccccc1)C(=O)NCc1ccc(C)cc1 | 40%
33 | C[C@@H](O)[C@H](NC(=O)c1ccc(OCc2ccccc2)cc1)C(=O)N[C@@H](CCc1ccccc1)C(=O)N(C)Cc1ccccc1 | 86%

Molecular target: T2, Coagulation factor XII (Homo sapiens) (UniProt P00748)
T2 sequence (whole entry): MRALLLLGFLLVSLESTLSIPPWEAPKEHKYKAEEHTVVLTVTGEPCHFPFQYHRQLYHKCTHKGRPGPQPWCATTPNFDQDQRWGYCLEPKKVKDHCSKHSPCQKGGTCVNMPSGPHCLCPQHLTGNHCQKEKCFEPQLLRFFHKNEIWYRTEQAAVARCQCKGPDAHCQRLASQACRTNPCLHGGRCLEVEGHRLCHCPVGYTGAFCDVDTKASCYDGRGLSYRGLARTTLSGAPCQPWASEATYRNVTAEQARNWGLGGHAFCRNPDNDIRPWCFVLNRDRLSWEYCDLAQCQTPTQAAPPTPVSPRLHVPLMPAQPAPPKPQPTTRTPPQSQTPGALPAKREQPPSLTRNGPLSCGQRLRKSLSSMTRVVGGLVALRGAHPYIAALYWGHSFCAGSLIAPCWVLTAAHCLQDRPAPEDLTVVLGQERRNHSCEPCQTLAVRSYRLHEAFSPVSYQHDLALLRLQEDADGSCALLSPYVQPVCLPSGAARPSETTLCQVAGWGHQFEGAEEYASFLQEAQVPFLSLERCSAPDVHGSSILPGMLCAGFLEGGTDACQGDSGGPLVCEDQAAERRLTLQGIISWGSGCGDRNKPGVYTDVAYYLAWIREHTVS
Assay: Inhibition of human coagulation factor beta 12a at 100 uM
Details: not given

Row | SMILES | inhibition
34 | Cc1ccc(CNC(=O)[C@H](CCc2ccccc2)NC(=O)[C@@H](NC(=O)C(C)(C)Oc2ccccc2Cl)[C@@H](C)O)cc1 | Active
35 | COC[C@H](NC(=O)Cc1cccc(Oc2ccccc2)c1)C(=O)N[C@@H](CCc1ccccc1)C(=O)NCc1ccc(C)cc1 | Active
36 | C[C@@H](O)[C@H](NC(=O)c1ccc(OCc2ccccc2)cc1)C(=O)N[C@@H](CCc1ccccc1)C(=O)N(C)Cc1ccccc1 | Active

Molecular target: Plasminogen (Homo sapiens) (UniProt P00747)
Assay: Inhibition of human plasmin at 100 uM
Details: not given

Chain of Plasminogen (Homo sapiens) (P00747 97-580 limits assumed): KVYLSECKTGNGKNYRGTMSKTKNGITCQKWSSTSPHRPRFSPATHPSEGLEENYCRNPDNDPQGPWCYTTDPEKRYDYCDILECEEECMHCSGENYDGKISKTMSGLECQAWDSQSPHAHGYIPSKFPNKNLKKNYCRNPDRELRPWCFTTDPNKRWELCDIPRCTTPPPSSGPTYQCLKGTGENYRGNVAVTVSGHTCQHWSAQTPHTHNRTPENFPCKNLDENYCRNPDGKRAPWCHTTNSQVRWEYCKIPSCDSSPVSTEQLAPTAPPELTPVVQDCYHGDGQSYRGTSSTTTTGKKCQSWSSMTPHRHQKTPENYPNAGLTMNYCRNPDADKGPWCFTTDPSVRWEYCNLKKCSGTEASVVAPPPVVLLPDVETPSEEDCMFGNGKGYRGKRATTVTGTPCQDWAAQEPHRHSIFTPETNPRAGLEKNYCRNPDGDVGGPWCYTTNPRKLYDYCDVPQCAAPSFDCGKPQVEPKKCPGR
Chain of Plasminogen (Homo sapiens) (P00747 581-810 limits assumed): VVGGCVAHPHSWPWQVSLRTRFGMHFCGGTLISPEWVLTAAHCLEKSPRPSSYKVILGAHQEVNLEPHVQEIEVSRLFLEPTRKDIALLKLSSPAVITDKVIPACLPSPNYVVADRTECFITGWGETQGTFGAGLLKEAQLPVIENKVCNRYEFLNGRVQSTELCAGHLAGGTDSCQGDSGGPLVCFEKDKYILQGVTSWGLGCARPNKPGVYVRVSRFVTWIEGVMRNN

Row | SMILES | inhibition
37 | Cc1ccc(CNC(=O)[C@H](CCc2ccccc2)NC(=O)[C@@H](NC(=O)C(C)(C)Oc2ccccc2Cl)[C@@H](C)O)cc1 | Active
38 | COC[C@H](NC(=O)Cc1cccc(Oc2ccccc2)c1)C(=O)N[C@@H](CCc1ccccc1)C(=O)NCc1ccc(C)cc1 | Active
39 | C[C@@H](O)[C@H](NC(=O)c1ccc(OCc2ccccc2)cc1)C(=O)N[C@@H](CCc1ccccc1)C(=O)N(C)Cc1ccccc1 | Active

Molecular target: Procathepsin L (Homo sapiens) (UniProt P07711)
Assay: Inhibition of human cathepsin L at 100uM
Details: not given

Chain of Procathepsin L (Homo sapiens) (P07711 114-333 limits assumed): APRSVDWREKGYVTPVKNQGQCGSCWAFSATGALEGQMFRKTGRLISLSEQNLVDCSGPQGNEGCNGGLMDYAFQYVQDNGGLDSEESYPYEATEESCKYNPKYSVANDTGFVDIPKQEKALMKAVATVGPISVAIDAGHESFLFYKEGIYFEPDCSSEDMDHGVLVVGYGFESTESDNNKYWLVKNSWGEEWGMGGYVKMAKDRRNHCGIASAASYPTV

Row | SMILES | inhibition
40 | Cc1ccc(CNC(=O)[C@H](CCc2ccccc2)NC(=O)[C@@H](NC(=O)C(C)(C)Oc2ccccc2Cl)[C@@H](C)O)cc1 | Active
41 | COC[C@H](NC(=O)Cc1cccc(Oc2ccccc2)c1)C(=O)N[C@@H](CCc1ccccc1)C(=O)NCc1ccc(C)cc1 | Active
42 | C[C@@H](O)[C@H](NC(=O)c1ccc(OCc2ccccc2)cc1)C(=O)N[C@@H](CCc1ccccc1)C(=O)N(C)Cc1ccccc1 | Active

Tested on: not listed separately
Assay: Inhibition of chymotrypsin-like activity of human 20s proteasome beta2 subunit in human erythrocyte assessed as hydrolysis of Ac-WLA-AMC fluorogenic substrate
Details: not given

Row | SMILES | pIC50
43 | Cc1ccc(CNC(=O)[C@H](CCc2ccccc2)NC(=O)[C@@H](NC(=O)C(C)(C)Oc2ccccc2Cl)[C@@H](C)O)cc1 | < 4.70
44 | COC[C@H](NC(=O)Cc1cccc(Oc2ccccc2)c1)C(=O)N[C@@H](CCc1ccccc1)C(=O)NCc1ccc(C)cc1 | < 4.70
45 | C[C@@H](O)[C@H](NC(=O)c1ccc(OCc2ccccc2)cc1)C(=O)N[C@@H](CCc1ccccc1)C(=O)N(C)Cc1ccccc1 | < 4.70

Tested on: not listed separately
Assay: Inhibition of chymotrypsin-like activity of human 20s proteasome beta5 subunit in human erythrocyte assessed as hydrolysis of Ac-WLA-AMC fluorogenic substrate
Details: not given

Row | SMILES | pIC50
46 | Cc1ccc(CNC(=O)[C@H](CCc2ccccc2)NC(=O)[C@@H](NC(=O)C(C)(C)Oc2ccccc2Cl)[C@@H](C)O)cc1 | 7.12
47 | COC[C@H](NC(=O)Cc1cccc(Oc2ccccc2)c1)C(=O)N[C@@H](CCc1ccccc1)C(=O)NCc1ccc(C)cc1 | 6.26
48 | C[C@@H](O)[C@H](NC(=O)c1ccc(OCc2ccccc2)cc1)C(=O)N[C@@H](CCc1ccccc1)C(=O)N(C)Cc1ccccc1 | 5.04
